Results on 5 compounds are retold here after ChEMBL document CHEMBL1212928, “Synthesis and resolution of cis-(+/-)-methyl (1R,2S/1S,2R)-2-[(4-hydroxy-4-phenylpiperidin-1-yl)methyl]-1-(4-methylphenyl)cyclopropanecarboxylate [(+/-)-PPCC)]: new sigma receptor ligands with neuroprotective effect” (J Med Chem, 2010).

A word on the Ki: it is a dissociation constant, usually derived from enzyme kinetics or from competition with a known ligand. Low values mean a stronger hold on the target, high ones a looser hold on the target.

Structures are written as SMILES. Calls of active or inactive are those of the source. The calls are words filed in the database; no cut-off is given here.

The test system of assay [1] is Astrocyte. Nature of the assay: Neuroprotective activity against glutamate-induced ROS production in albino rat astrocytes assessed as dichlorofluresceine produced per gram of protein per 30 mins at 25 uM by spectrofluorimetry (RVb = 4.45 +/- 0.51 nmol). In kind it is functional.
Assay [2] in a line: Neuroprotective activity against glutamate-induced transglutaminase-2 expression albino rat astrocytes assessed as reduction in transglutaminase level at 25 uM by immunoblotting. Particulars: Astrocyte. It is filed as functional, cell-based. The method, boiled down: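 Primary rat neocortical astroglial cultures at 14 DIV, about 90-95% GFAP-positive. Exposed for 24 h to ligand at 25 μM, with or without glutamate at 500 μM. TG2 expression was measured by immunoblot with densitometry and compared against control and glutamate-alone cultures.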
Background: A western blot detects proteins with antibodies after separation by electrophoresis.

Assay [3] relates to Astrocyte. Nature of the assay: Neuroprotective activity against glutamate-induced GSH depletion in rat astrocytes assessed as GSH level at 25 uM measured per gram of protein by spectrofluorimetry (RVb = 9.08 +/- 0.9 […]). It is filed as functional.
Assay [4] deals with Sigma non-opioid intracellular receptor 1 (Cavia porcellus, UniProt Q60492). Nature of the assay: Displacement of [3H](+)-pentazocine from guinea pig sigma1 opioid receptor by liquid scintillation counting. For orientation: Loss of bound radioactivity is the signal in a displacement assay; it reports binding, not function.
Sequence of Sigma non-opioid intracellular receptor 1 (Q60492 whole entry): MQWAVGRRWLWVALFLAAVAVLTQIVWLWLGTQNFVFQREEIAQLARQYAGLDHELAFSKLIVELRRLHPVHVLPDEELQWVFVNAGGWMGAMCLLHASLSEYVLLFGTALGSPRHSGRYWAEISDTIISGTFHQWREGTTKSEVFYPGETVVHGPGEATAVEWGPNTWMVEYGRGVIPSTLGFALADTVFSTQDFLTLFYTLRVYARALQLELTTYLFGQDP
Assay [5] can be described thus: (§1) Displacement of [3H]-DTG from sigma2 opioid receptor by liquid scintillation counting. Further details: species or system Cavia porcellus.
Another assay is filed under the species Cavia porcellus. The description is as §1.
For another assay, the system named is Rattus norvegicus. Nature of the assay: Analgesic activity in Sprague-Dawley rat assessed as reduction in (-)-U50,488H-induced tail flick latency at 1 mg/kg, sc pretreated 30 mins prior to (-)-U50,488H challenge. It is filed as functional, organism-based. Further details: dose 1 mg/kg. An outline of the steps: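 Rat tail-flick test. Ligand given systemically at 1 mg/kg sc as a pretreatment before a KOP agonist. Tail-flick latency was followed over the observation period, with basal latency also recorded.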
For orientation: Hot-plate and tail-flick tests time the reaction to a heat stimulus.

In the case of `CC(C)=CCN1CC[C@]2(C)c3cc(O)ccc3C[C@H]1[C@H]2C` [(+)-PENTAZOCINE], the Activity in the assay on Astrocyte [1] was 3.46 nmol; with Astrocyte [3] it was 14.15 nmol. Moreover, the result in assay [2] was Active.

For `COC(=O)C1(c2ccc(C)cc2)CC1CN1CCC(O)(c2ccccc2)CC1` (racemic), the Activity in the assay with Astrocyte [1] was determined as 5.51 nmol; with Astrocyte [3] it was 8.05 nmol. The Ki in assay [4] stood at 1.8 nM; in assay [5], 20.8 nM. For the same compound, in assay [2], the outcome was inactive.

For the compound `COC(=O)[C@@]1(c2ccc(C)cc2)C[C@H]1CN1CCC(O)(c2ccccc2)CC1`, the Activity worked out at 3.67 nmol in the assay with Astrocyte [1], 103 nM in the assay filed under Cavia porcellus and 14.87 nmol in the assay on Astrocyte [3]. This compound showed an inhibitory constant (Ki) in assay [4] of 13 nM. The result in assay [2] was inactive. Further, the result in the assay on Rattus norvegicus was Active.

Take `COC(=O)[C@]1(c2ccc(C)cc2)C[C@@H]1CN1CCC(O)(c2ccccc2)CC1`: the values for the Activity in the assay with Astrocyte [1] and in the assay with Astrocyte [3] were 3.05 nmol and 13.44 nmol, respectively. The results for the Ki in assay [4] and in assay [5] were 1.9 nM and 50.2 nM, respectively. Further, the result in assay [2] was Active.

Consider `CC[C@H]1C[C@H]2C[C@H]3c4[nH]c5ccc(OC)cc5c4CCN(C2)[C@@H]13` [IBOGAINE], for which the Activity stood at 5.82 nmol in the assay on Astrocyte [1] and 7.95 nmol in the assay with Astrocyte [3]. In addition, the result in assay [2] was inactive.
